These results are taken from ChEMBL document CHEMBL1157852, “Modulation of doxorubicin activity in cancer cells by conjugation with fatty acyl and terpenyl hydrazones” (Eur J Med Chem, 2010).

By pIC50 is commonly meant the IC50 on a negative log10 scale, so that one unit is a factor of ten. A lower pIC50 goes with a large IC50.

Experiment [1] concerns HL-60. Nature of the experiment: Cytotoxicity against human HL60 cells after 24 hrs by MTT assay. The conditions noted are these: HL-60, 24 h. It is filed as functional, cell-based. In outline: (§1)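 MTT assay. Cells seeded and cultured 24 h, then exposed to compound for 24, 48 or 72 h. MTT added to a final 0.05% (HL-60, 518A2) or 0.1% (KB-V1, MCF-7) for 2 h. Formazan dissolved in 10% SDS/DMSO with 0.6% acetic acid; absorbance read at 570 nm against 630 nm background. Viability taken relative to untreated controls (100%). IC50 from concentration-response curves, mean ± SD of four independent experiments.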
On the technique in general: Formazan colour is commonly taken as a measure of viable cells.

Experiment [2] concerns HL-60. The experiment can be described thus: Cytotoxicity against human HL60 cells after 72 hrs by MTT assay. It is filed as functional, cell-based. The conditions noted are these: HL-60, 72 h. In outline:
as §1

Experiment [3] in a line: Cytotoxicity against human vinblastine-resistant KBV1 cells after 48 hrs by MTT assay. It is filed as functional, cell-based. The note with it: KB-V1, 48 h. In short, it runs like this: as §1
Experiment [4] has as its system HL-60. Nature of the experiment: Cytotoxicity against human HL60 cells assessed as increase in ROS production at 5 uM after 72 hrs by NBT reduction assay relative to control. The class given is functional. In outline:
(§2)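 NBT assay. HL-60 cells (0.5×10⁶/mL) or trypsinised 518A2 cells (5×10⁴/mL) pre-incubated 24 h at 37 °C, then given compound at a final 5 µM for 24 or 72 h. Medium removed; cells incubated with 0.1% NBT for 1 h (HL-60) or 4 h (518A2). Diformazan dissolved in 2 M KOH/DMSO; A630 read against 405 nm. Given as % of untreated controls; double quadruplicates.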

The subject of experiment [5] is MCF7. Nature of the experiment: Cytotoxicity against human topotecan-resistant MCF7 cells after 48 hrs by MTT assay. It is filed as functional, cell-based. The note with it: MCF7, 48 h. In short, it runs like this:
as §1

Experiment [6] in a line: Cytotoxicity against human 518A2 cells after 24 hrs by MTT assay. The class given is functional, cell-based. The conditions noted are these: 518A2, 24 h. In short, it runs like this: as §1
Experiment [7] can be described thus: Cytotoxicity against human vinblastine-resistant KBV1 cells after 24 hrs by MTT assay. The note with it: KB-V1, 24 h. It is filed as functional, cell-based. In short, it runs like this:
as §1

Experiment [8] deals with 518A2. The experiment can be described thus: Induction of apoptosis in human 518A2 cells assessed as appearance of intact mitochondria in cytosol at 5 uM after 6 hrs using JC1 dye relative to control. The class given is functional. In outline:
(§3)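 Mitochondrial membrane potential measured with JC-1. Cells exposed to 5 µM compound for 6 or 18 h, pelleted at 400 g, stained with 0.2× JC-1 at 37 °C for 15 min (HL-60) or 35 min (518A2), washed and resuspended in PBS. Red fluorescence (ex 585/em 590 nm) and green (ex 510/em 527 nm) read; red/green ratio relative to untreated controls (100%). Mean ± SD, four independent experiments.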

In experiment [9] the test system is MCF7. Nature of the experiment: Cytotoxicity against human topotecan-resistant MCF7 cells after 72 hrs by MTT assay. The conditions noted are these: MCF7, 72 h. The class given is functional, cell-based. In short, it runs like this: as §1
Experiment [10] concerns HL-60. Nature of the experiment: Cytotoxicity against human HL60 cells after 48 hrs by MTT assay. It is filed as functional, cell-based. The note with it: HL-60, 48 h. In outline:
as §1

Experiment [11] can be described thus: Cytotoxicity against human vinblastine-resistant KBV1 cells after 72 hrs by MTT assay. The class given is functional, cell-based. The conditions noted are these: KB-V1, 72 h. In outline: as §1
The test system of experiment [12] is 518A2. The experiment can be described thus: Induction of apoptosis in human 518A2 cells assessed as appearance of intact mitochondria in cytosol at 5 uM after 18 hrs using JC1 dye relative to control. It is filed as functional. In short, it runs like this: as §3
Experiment [13] can be described thus: Cytotoxicity against human 518A2 cells after 48 hrs by MTT assay. The class given is functional, cell-based. The conditions noted are these: 518A2, 48 h. In outline:
as §1

Experiment [14] concerns MCF7. Nature of the experiment: Cytotoxicity against human topotecan-resistant MCF7 cells after 24 hrs by MTT assay. It is filed as functional, cell-based. The note with it: MCF7, 24 h. In outline:
as §1

Experiment [15] has as its system HL-60. Nature of the experiment: Induction of apoptosis in human HL60 cells assessed as appearance of intact mitochondria in cytosol at 5 uM after 18 hrs using JC1 dye relative to control. The class given is functional. In short, it runs like this: as §3
A short description of experiment [16]: Cytotoxicity against human 518A2 cells after 72 hrs by MTT assay. The note with it: 518A2, 72 h. It is filed as functional, cell-based. In outline: as §1
Experiment [17] deals with HL-60. The experiment can be described thus: Induction of apoptosis in human HL60 cells assessed as appearance of intact mitochondria in cytosol at 5 uM after 6 hrs using JC1 dye relative to control. It is filed as functional. In outline: as §3
Experiment [18] can be described thus: Cytotoxicity against human 518A2 cells assessed as increase in ROS production at 5 uM after 72 hrs by NBT reduction assay relative to control. It is filed as functional. In short, it runs like this:
as §2

A short description of experiment [19]: Cytotoxicity against human 518A2 cells assessed as increase in ROS production at 5 uM after 24 hrs by NBT reduction assay relative to control. It is filed as functional. In outline: as §2
The subject of experiment [20] is HL-60. The experiment can be described thus: Cytotoxicity against human HL60 cells assessed as increase in ROS production at 5 uM after 24 hrs by NBT reduction assay relative to control. The class given is functional. In short, it runs like this: as §2

SMILES strings stand for the structures. pIC50: −log10 of the molar value.

`COc1cccc2c1C(=O)c1c(O)c3c(c(O)c1C2=O)C[C@@](O)(/C(CO)=N/NC(=O)CCCCC(=O)O[C@@H]1C[C@H](C)CC[C@H]1C(C)C)C[C@@H]3O[C@H]1C[C@H](N)[C@H](O)[C@H](C)O1.Cl`: the pIC50 in the experiment on HL-60 [1] is 6.41; with HL-60 [2] it was 6.48; in experiment [3], 4.46; in the experiment on MCF7 [5] it was 5.33; in experiment [6], 5.92; in [7] it was below 4.00. The pIC50 in the experiment on MCF7 [9] was 5.62; with HL-60 [10], 6.48; in experiment [11], 4.63; in experiment [13], 6.38; in the experiment on MCF7 [14], 5.17; in experiment [16] it was 6.49. In addition, the Activity came to 5.7% with HL-60 [4]; 82% with 518A2 [8]; 79% in the experiment with 518A2 [12]; 66% in the experiment with HL-60 [15]; 93% in the experiment with HL-60 [17]; 1.5% in [18]. Besides, the Activity in experiment [19] came out at 2.2%; in the experiment on HL-60 [20] it was 1%.

Regarding `COc1cccc2c1C(=O)c1c(O)c3c(c(O)c1C2=O)C[C@@](O)(/C(CO)=N/NC(=O)CCCCCCCCCCC(=O)O[C@H]1C[C@H]2CC[C@]1(C)C2(C)C)C[C@@H]3O[C@H]1C[C@H](N)[C@H](O)[C@H](C)O1.Cl`, the negative logarithm of the IC50 (pIC50) in the experiment on HL-60 [1] was 6.64; with HL-60 [2], 6.89; in experiment [3] it was 4.68; in the experiment with MCF7 [5], 5.42; in [6] it was 6.24; in [7] it was 4.16. Moreover, the pIC50 in the experiment with MCF7 [9] was 5.74; in the experiment with HL-60 [10], 6.72; in experiment [11] it was 4.62; in [13], 6.64; in the experiment with MCF7 [14], 5.20; in [16] it was 6.72. Besides, the Activity in the experiment with HL-60 [4] is 7.9%; with 518A2 [8] it was 66%; in the experiment on 518A2 [12], 73%; in the experiment on HL-60 [15], 65%; in the experiment with HL-60 [17] it was 78%; in experiment [18], 3.8%. Also, the Activity in [19] worked out at 2.7%; in the experiment on HL-60 [20] it was 1.8%.

Consider `COc1cccc2c1C(=O)c1c(O)c3c(c(O)c1C2=O)C[C@@](O)(/C(CO)=N/NC(=O)CCCCCCCC(=O)O[C@@H]1C[C@H](C)CC[C@H]1C(C)C)C[C@@H]3O[C@H]1C[C@H](N)[C@H](O)[C@H](C)O1.Cl`, for which the pIC50 with HL-60 [1] was 6.40; in the experiment with HL-60 [2] it was 6.43; in experiment [3], 4.67; in the experiment on MCF7 [5] it was 5.14; in experiment [6], 6.09; in experiment [7] it was 4.10. Besides, the negative logarithm of the IC50 (pIC50) was 5.37 in the experiment on MCF7 [9]; 6.31 in the experiment with HL-60 [10]; 4.66 in experiment [11]; 6.29 in experiment [13]; 4.99 in the experiment with MCF7 [14]; 6.34 in [16]. The Activity in the experiment on HL-60 [4] is recorded as 6.8%; in the experiment with 518A2 [8] it was 83%; in the experiment with 518A2 [12], 72%; with HL-60 [15], 68%; in the experiment with HL-60 [17] it was 84%; in [18] it was 1.3%. Further, the figures for the Activity (in [19]; in the experiment with HL-60 [20]) were 1.4% and 1%, respectively.

For `CCCCC/C=C\C/C=C\CCCCCCCC(=O)N/N=C(\CO)[C@]1(O)Cc2c(O)c3c(c(O)c2[C@@H](O[C@H]2C[C@H](N)[C@H](O)[C@H](C)O2)C1)C(=O)c1c(OC)cccc1C3=O.Cl` [DOXORUBICIN LINOLEYLHYDRAZONE HYDROCHLORIDE], the pIC50 in the experiment with HL-60 [1] is 5.25; in the experiment on HL-60 [2], 5.42; in experiment [3] it was 4.73; in the experiment with MCF7 [5] it was 4.69; in experiment [6], 5.54; in experiment [7], 4.53. For the same compound, the pIC50 in the experiment on MCF7 [9] was 5.00; in the experiment on HL-60 [10], 5.55; in [11] it was 4.71; in [13] it was 5.74; with MCF7 [14], 4.39; in experiment [16] it was 5.80. In addition, the Activity in the experiment with HL-60 [4] is 1.4%; with 518A2 [8], 80%; with 518A2 [12], 97%; in the experiment with HL-60 [15], 87%; in the experiment on HL-60 [17] it was 88%; in experiment [18], 2.3%. The Activity is given as 1.6% in experiment [19] and 0.4% in the experiment with HL-60 [20].

As for `CCCCCCCC/C=C\CCCCCCCC(=O)N/N=C(\CO)[C@]1(O)Cc2c(O)c3c(c(O)c2[C@@H](O[C@H]2C[C@H](N)[C@H](O)[C@H](C)O2)C1)C(=O)c1c(OC)cccc1C3=O.Cl` [DOXORUBICIN OLEYLHYDRAZONE HYDROCHLORIDE], the negative-log IC50 (pIC50) with HL-60 [1] was 5.92; in the experiment on HL-60 [2], 6.25; in experiment [3] it was 4.75; in the experiment with MCF7 [5], 5.21; in experiment [6], 6.17; in experiment [7], 4.49. Moreover, the pIC50 with MCF7 [9] was 5.18; in the experiment with HL-60 [10], 6.25; in experiment [11], 4.90; in experiment [13], 6.41; in the experiment with MCF7 [14] it was 4.84; in experiment [16], 6.38. Also, the Activity in the experiment on HL-60 [4] is 4%; in the experiment with 518A2 [8] it was 96%; in the experiment with 518A2 [12], 99%; with HL-60 [15], 104%; in the experiment on HL-60 [17], 103%; in experiment [18], 4.4%. In addition, the Activity in [19] is listed as 2.8%; in the experiment with HL-60 [20] it was 0.6%.
